Laboratory results as given in ChEMBL document CHEMBL1150310, “Development of novel water-soluble photocleavable protective group and its application for design of photoresponsive paclitaxel prodrugs” (Bioorg Med Chem, 2008).
≈ marks a conversion by molar mass, not a printed value.

Assays:
Type in all cases: physicochemical
[1] = Stability in solid state at -20 degC after 4 months; details: 2922 h
[2] = Stability in phosphate-buffered saline at pH 7.4 at 4 degC after 1 month; details: buffer, pH 7.4, 730.5 h
[3] = Photostability in phosphate-buffered saline assessed as paclitaxel release at pH 7.4 after irradiation with UV laser of 355 nm, 10 Hzm 5 mJ irradiation; details: buffer
Outline: (§1)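 The conversion profile was measured in 10 mM PBS (pH 7.4) under pulsed UV laser irradiation (355 nm, 10 Hz, 5 mJ). The released isotaxel then undergoes spontaneous O–N intramolecular acyl migration to give paclitaxel.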

[4] = Photostability in phosphate-buffered saline assessed as paclitaxel release at pH 7.4 after 4 mins of irradiation with UV laser of 355 nm, 10 Hzm 5 mJ irradiation; details: buffer, pH 7.4, 4 min; outline: as §1
[5] = Photostability in phosphate-buffered saline assessed as paclitaxel release at pH 7.4 after 4 mins of irradiation with UV light of 365 nm, 6W irradiation; details: buffer, pH 7.4, 4 min
Outline: (§2)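 Prodrug, coumarin or parent drug, as a 2 mM DMSO stock, was diluted 3:297 into 10 mM PBS (pH 7.4). It was irradiated at room temperature with a 365 nm, 6 W UV lamp, and conversion was followed by HPLC.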

[6] = Photostability in phosphate-buffered saline assessed as 7-[Bis-[2-[[2-(dimethylamino)ethyl]amino]-2-oxoethyl]amino]-4-(hydroxymethyl) coumarin hydrochloride release at pH 7.4 after 1 hr of irradiation with UV light of 365 nm, 6W irradiation; details: buffer, pH 7.4, 1 h; outline: as §2
[7] = Solubility in water at 15 degC; details: in the assay text read “25 degC” for “15 degC”
Outline: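 The filtrate of the aqueous preparation was analysed by RP-HPLC. Water solubility was quantified against a calibration curve built from standard solutions of known prodrug amounts.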

**Q.** What does the source list for `CC(=O)O[C@H]1C(=O)[C@@]2(C)[C@H]([C@H](OC(=O)c3ccccc3)[C@]3(O)C[C@H](OC(=O)[C@H](OC(=O)c4ccccc4)[C@@H](NC(=O)OCc4cc(=O)oc5cc(N(CC(=O)NCCN(C)C)CC(=O)NCCN(C)C)ccc45)c4ccccc4)C(C)=C1C3(C)C)[C@]1(OC(C)=O)CO[C@@H]1C[C@@H]2O.Cl`?
**A.** Stability [1]: Stable; Stability [2]: Stable; t1/2 [3]: 15.1 min; Activity [4]: 24%; Activity [5]: 69%; Activity [6]: 11%; solubility [7]: > 100000 µg/mL

**Q.** Which solubility [7] does the source give for `CC(=O)O[C@H]1C(=O)[C@@]2(C)[C@H]([C@H](OC(=O)c3ccccc3)[C@]3(O)C[C@H](OC(=O)[C@H](OC(=O)c4ccccc4)[C@@H](N)c4ccccc4)C(C)=C1C3(C)C)[C@]1(OC(C)=O)CO[C@@H]1C[C@@H]2O` [ISOTAXEL] here?
**A.** 450 µg/mL (≈ 527 µM)
